One block for each compound: values may come before it. Activity calls are given as the source filed them. No cut-off for these calls is given here.
Legend:
DLD-1 = test: Antiproliferative activity against human DLD1 cells after 72 hrs by MTT assay; assay type: functional, cell-based; details: DLD-1, 72 h
Procedure, shortened: (§1)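 MTT read-out after 72 h of continuous exposure. Viability is expressed as percentage of viable cells relative to untreated controls. IC50 comes from dose-response curves. Values are means±SD of four independent experiments (two for some entries). DMSO was below 1%, with vehicle controls at equal DMSO. Precipitation was excluded spectrometrically and microscopically.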

HT-29 [1] = test: Antiproliferative activity against human HT-29 cells after 72 hrs by MTT assay; assay type: functional, cell-based; details: HT-29, 72 h; procedure, shortened: as §1
HCT-116 = test: Antiproliferative activity against human HCT116 cells after 72 hrs by MTT assay; assay type: functional, cell-based; details: HCT-116, 72 h; procedure, shortened: as §1
EA.hy 926 [2] = test: Antiproliferative activity against human EAhy926 cells after 72 hrs by MTT assay; assay type: functional, cell-based; details: EA.hy 926, 72 h; procedure, shortened: as §1
[3] = Antiproliferative activity against human A2780cis cells after 72 hrs by SRB assay; assay type: functional, cell-based
Procedure, shortened: (§2)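 Ovarian A2780 and cisplatin-resistant A2780cis cells were exposed for 72 h and stained with SRB. IC50 comes from dose-response curves, as means±SD of three independent experiments. Final DMSO was below 1%, with matched vehicle controls.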

[4] = Solubility in tween80/ethanol (1:1) solution; assay type: physicochemical
A2780 [5] = test: Antiproliferative activity against human A2780 cells after 72 hrs by SRB assay; assay type: functional, cell-based; details: A2780, 72 h; procedure, shortened: as §2
518A2 [6] = test: Antiproliferative activity against human 518A2 cells after 72 hrs by MTT assay; assay type: functional, cell-based; details: for IC50: 518A2, 72 h; procedure, shortened: as §1
PANC-1 = test: Antiproliferative activity against human PANC1 cells after 72 hrs by MTT assay; assay type: functional, cell-based; details: PANC-1, 72 h; procedure, shortened: as §1
[7] = Antiproliferative activity against human MCF7/Topo cells after 72 hrs by MTT assay; assay type: functional, cell-based; procedure, shortened: as §1
[8] = Antiproliferative activity against human KB-V1/Vbl cells after 72 hrs by MTT assay; assay type: functional, cell-based; procedure, shortened: as §1
Chorioallantoic membrane [9] = test: Antiangiogenic activity in Leghorn chicken embryo chorioallantoic membrane assessed as reduction in blood vessel area at 2.5 nmol after 6 hrs by light microscopic analysis relative to control; assay type: functional, tissue-based; details: Gallus gallus
Procedure, shortened: (§3)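 The CAM assay was run with topical application into a silicon foil ring atop the CAM of fertilized chicken eggs. Area covered by blood vessels was quantified by fractal analysis relative to control.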

Chorioallantoic membrane [10] = test: Antiangiogenic activity in Leghorn chicken embryo chorioallantoic membrane assessed as induction of hemorrhages at 2.5 nmol after 24 hrs by light microscopic analysis; assay type: functional, tissue-based; details: Gallus gallus
Procedure, shortened: (§4)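 Fertilized chicken eggs, CAM assay. Compound was applied topically into a small silicon foil ring placed on the CAM. The membrane and its extraembryonal blood vessels were monitored over 24 h, with observations at 6 h and 24 h post application.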

Chorioallantoic membrane [11] = test: Antiangiogenic activity in Leghorn chicken embryo chorioallantoic membrane assessed as effect on blood vessel length at 2.5 nmol after 6 hrs by light microscopic analysis; assay type: functional, tissue-based; details: Gallus gallus; procedure, shortened: as §4
Chorioallantoic membrane [12] = test: Antiangiogenic activity in Leghorn chicken embryo chorioallantoic membrane assessed as induction of corrosion at 2.5 nmol after 24 hrs by light microscopic analysis; assay type: functional, tissue-based; details: Gallus gallus; procedure, shortened: as §4
Chorioallantoic membrane [13] = test: Antiangiogenic activity in Leghorn chicken embryo chorioallantoic membrane assessed as disruption of bigger blood vessels at 2.5 nmol after 6 hrs by light microscopic analysis; assay type: functional, tissue-based; details: Gallus gallus; procedure, shortened: as §4
EA.hy 926 [14] = test: Cytotoxicity against human EAhy926 cells at 100 nM after 24 hrs by MTT assay relative to control; assay type: cell-based; details: ea.hy 926, 24 h, 0.1 µM
A2780 [15] = test: Antivascular activity against human A2780 cells xenografted in nude mouse assessed as tumor discoloration at 200 mg/kg administered on every other day and measured after 24 hrs; assay type: functional, organism-based; details: in the assay text read “administered as single dose” for “administered on every other day”
Procedure, shortened: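 Mice bore A2780 tumor xenografts. Compound was formulated in tween80/ethanol (1:1) and injected as single doses. Tumors were inspected for discoloration as a sign of vascular disruption, and treated tumors were examined histologically for hemorrhage and necrosis.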

Chorioallantoic membrane [16] = test: Antiangiogenic activity in Leghorn chicken embryo chorioallantoic membrane assessed as induction of hemorrhages at 5 nmol after 6 hrs by light microscopic analysis; assay type: functional, tissue-based; details: Gallus gallus; procedure, shortened: as §4
HT-29 [17] = test: Cell cycle arrest in human HT-29 cells assessed as accumulation of cells at sub G1 phase at 100 nM after 24 hrs by propidium iodide staining-based flow cytometric analysis (reference value: 1.2 +/- 0.3%); assay type: functional
HT-29 [18] = test: Cell cycle arrest in human HT-29 cells assessed as accumulation of cells at G1 phase at 100 nM after 24 hrs by propidium iodide staining-based flow cytometric analysis (reference value: 75.1 +/- 1.1%); assay type: functional
EA.hy 926 [19] = test: Antiangiogenic activity against human EAhy926 cells assessed as inhibition of tube formation on matrigel at 100 nM after 24 hrs by light microscopic analysis; assay type: functional, cell-based
Procedure, shortened: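 Ea.Hy926 endothelial hybrid cells were seeded on matrigel with compound and examined for tubular/cord-like network formation versus untreated controls. Viability under the same conditions was checked in parallel by MTT to exclude cytotoxic effects.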

Chorioallantoic membrane [20] = test: Antiangiogenic activity in Leghorn chicken embryo chorioallantoic membrane assessed as disruption of smaller blood vessels at 5 nmol after 24 hrs by light microscopic analysis; assay type: functional, tissue-based; details: Gallus gallus; procedure, shortened: as §4
518A2 [21] = test: Effect on F-actin in human 518A2 cells assessed as thick stress fibers formation at 100 nM after 3 hrs by DAPI staining-based fluorescence microscopic analysis; assay type: cell-based
Procedure, shortened: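 518A2 melanoma cells were treated with 100 nM for 3 h. Filamentous actin was fluorescence-labelled, nuclei were counterstained with DAPI, and the cells were imaged by fluorescence microscopy. Images come from two independent experiments.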

518A2 [22] = test: Induction of apoptosis in human 518A2 cells at 100 nM after 24 hrs by TUNEL assay relative to control; assay type: functional
HT-29 [23] = test: Cell cycle arrest in human HT-29 cells assessed as accumulation of cells at sub G1 phase at 250 nM after 24 hrs by propidium iodide staining-based flow cytometric analysis (reference value: 1.2 +/- 0.3%); assay type: functional
HT-29 [24] = test: Cell cycle arrest in human HT-29 cells assessed as accumulation of cells at S phase at 100 nM after 24 hrs by propidium iodide staining-based flow cytometric analysis (reference value: 12.3 +/- 0.4%); assay type: functional
HT-29 [25] = test: Cell cycle arrest in human HT-29 cells assessed as accumulation of cells at S phase at 250 nM after 24 hrs by propidium iodide staining-based flow cytometric analysis (reference value: 12.3 +/- 0.4%); assay type: functional
HT-29 [26] = test: Cell cycle arrest in human HT-29 cells assessed as accumulation of cells at G1 phase at 350 nM after 24 hrs by propidium iodide staining-based flow cytometric analysis (reference value: 75.1 +/- 1.1%); assay type: functional
518A2 [27] = test: Antimigratory activity against human 518A2 cells at 50 nM after 48 hrs by wound healing assay; assay type: functional, cell-based
HT-29 [28] = test: Cell cycle arrest in human HT-29 cells assessed as accumulation of cells at S phase at 350 nM after 24 hrs by propidium iodide staining-based flow cytometric analysis (reference value: 12.3 +/- 0.4%); assay type: functional
Tubulin (Homo sapiens) = Tubulin (Homo sapiens) (UniProt P68371+Q9H4B7+P0DPH7+P68366+Q13509+Q71U36+P04350+Q3ZCM7+P07437+P68363+Q9BQE3+Q6PEY2+Q13885+Q9BVA1+Q9BUF5); test: Induction of microtubule disruption in human 518A2 cells at 100 nM after 3 hrs by DAPI staining-based fluorescence microscopic analysis; assay type: cell-based
Procedure, shortened: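 Microtubule organization in 518A2 melanoma cells was checked by tubulin immunofluorescence staining after 3 h exposure to 100 nM, with DAPI as the nuclear counterstain. Images come from two independent experiments.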

Chorioallantoic membrane [29] = test: Antiangiogenic activity in Leghorn chicken embryo chorioallantoic membrane assessed as disruption of smaller blood vessels at 5 nmol after 6 hrs by light microscopic analysis; assay type: functional, tissue-based; details: Gallus gallus; procedure, shortened: as §4
HT-29 [30] = test: Cell cycle arrest in human HT-29 cells assessed as accumulation of cells at G1 phase at 250 nM after 24 hrs by propidium iodide staining-based flow cytometric analysis (reference value: 75.1 +/- 1.1%); assay type: functional
HT-29 [31] = test: Cell cycle arrest in human HT-29 cells assessed as accumulation of cells at G2/M phase at 350 nM after 24 hrs by propidium iodide staining-based flow cytometric analysis (reference value: 11.4 +/- 1.4%); assay type: functional
HT-29 [32] = test: Cell cycle arrest in human HT-29 cells assessed as accumulation of cells at G2/M phase at 250 nM after 24 hrs by propidium iodide staining-based flow cytometric analysis (reference value: 11.4 +/- 1.4%); assay type: functional
HT-29 [33] = test: Cell cycle arrest in human HT-29 cells assessed as accumulation of cells at sub G1 phase at 350 nM after 24 hrs by propidium iodide staining-based flow cytometric analysis (reference value: 1.2 +/- 0.3%); assay type: functional
Chorioallantoic membrane [34] = test: Antiangiogenic activity in Leghorn chicken embryo chorioallantoic membrane assessed as reduction in diameter of main blood vessel at 5 nmol after 24 hrs by light microscopic analysis; assay type: functional, tissue-based; details: Gallus gallus; procedure, shortened: as §4
HT-29 [35] = test: Cell cycle arrest in human HT-29 cells assessed as accumulation of cells at G2/M phase at 100 nM after 24 hrs by propidium iodide staining-based flow cytometric analysis (reference value: 11.4 +/- 1.4%); assay type: functional
Chorioallantoic membrane [36] = test: Antiangiogenic activity in Leghorn chicken embryo chorioallantoic membrane assessed as effect on blood vessel length at 5 nmol after 6 hrs by light microscopic analysis; assay type: functional, tissue-based; details: Gallus gallus; procedure, shortened: as §4
Chorioallantoic membrane [37] = test: Antiangiogenic activity in Leghorn chicken embryo chorioallantoic membrane assessed as induction of hemorrhages at 5 nmol after 24 hrs by light microscopic analysis; assay type: functional, tissue-based; details: Gallus gallus; procedure, shortened: as §4
Chorioallantoic membrane [38] = test: Antiangiogenic activity in Leghorn chicken embryo chorioallantoic membrane assessed as reduction in blood vessel area at 5 nmol after 6 hrs by light microscopic analysis relative to control; assay type: functional, tissue-based; set-up: scale not given: the % may be the effect or the level left; details: Gallus gallus; procedure, shortened: as §3

- IC50 (DLD-1): 0.015 µM
- IC50 (HT-29 [1]): 0.0452 µM
- IC50 (HCT-116): 0.0295 µM
- solubility [4]: Insoluble
- IC50 (A2780 [5]): 0.0164 µM
- IC50 (PANC-1): 0.0131 µM
Structure (SMILES): COc1c(I)cc(C2C(C#N)=C(N)Oc3c2ccc2ccccc32)cc1I (stereo not drawn)
- IC50 (EA.hy 926 [2]): 0.0179 µM
- IC50 [3]: 0.0182 µM
- Activity (518A2 [6]): Dose-dependent effect
- IC50 (518A2 [6]): 0.0371 µM
- IC50 [7]: 0.0228 µM
- IC50 [8]: 0.0165 µM

Structure (SMILES): COc1ccc(/C=C\c2cc(OC)c(OC)c(OC)c2)cc1O
- Activity (Chorioallantoic membrane [9]): Active
- Activity (Chorioallantoic membrane [10]): Active
- Activity (Chorioallantoic membrane [11]): Active
- Activity (Chorioallantoic membrane [12]): Active
- Activity (Chorioallantoic membrane [13]): Active

- IC50 (DLD-1): 0.0026 µM
- IC50 (HT-29 [1]): 0.11 µM
- Activity (Tubulin (Homo sapiens)): Active
- IC50 (A2780 [5]): 0.0148 µM
- IC50 (PANC-1): < 0.0001 µM
Structure (SMILES): N#CC1=C(N)Oc2c(ccc3ccccc23)C1c1cccc(C#N)c1 (stereo not drawn)
- Activity (EA.hy 926 [14]): > 68%
- Activity (A2780 [15]): inactive
- Activity (Chorioallantoic membrane [16]): Active
- Activity (HT-29 [17]): 4.2%
- Activity (HT-29 [18]): 51%
- Activity (EA.hy 926 [19]): Active
- Activity (Chorioallantoic membrane [20]): inactive
- Activity (518A2 [21]): Active
- Activity (518A2 [22]): 69.4%
- Activity (HT-29 [23]): 11.8%
- Activity (HT-29 [24]): 25.1%
- Activity (HT-29 [25]): 18.5%
- IC50 (EA.hy 926 [2]): 0.0043 µM
- Activity (HT-29 [26]): 60.5%
- Activity (518A2 [27]): Active
- IC50 [3]: 0.0179 µM
- Activity (HT-29 [28]): 15.6%
- Activity (Chorioallantoic membrane [29]): Active
- Activity (HT-29 [30]): 59.6%
- Activity (HT-29 [31]): 13.3%
- Activity (HT-29 [32]): 10.1%
- Activity (HT-29 [33]): 10.6%
- Activity (Chorioallantoic membrane [34]): Active
- Activity (518A2 [6]): Dose-dependent effect
- IC50 (518A2 [6]): < 0.0001 µM
- Activity (HT-29 [35]): 19.7%
- IC50 [7]: 0.00041 µM
- IC50 [8]: < 0.0001 µM
- Activity (Chorioallantoic membrane [36]): Active
- Activity (Chorioallantoic membrane [37]): inactive
- Activity (Chorioallantoic membrane [38]): 56%

From ChEMBL document CHEMBL4330063, “New naphthopyran analogues of LY290181 as potential tumor vascular-disrupting agents” (Eur J Med Chem, 2019)
